According to ChEMBL document CHEMBL4513216, “Probing the Open Global Health Chemical Diversity Library for Multistage-Active Starting Points for Next-Generation Antimalarials” (ACS Infect Dis, 2020):

assay: Toxicity liver stage against HepG2, at 10uM; format: cell-based; set-up: test concentration 10 uM, cell line HepG2-A16-CD81EGFP; details: human, HepG2-A16-CD81EGFP cells; read-out: INHIBITION
Method in brief: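 Uninfected HepG2-A16-CD81EGFP cells, 3 × 10^3 per well, 1536-well, plated on prespotted compound at 10 μM final, parasite-free screening media added to match infected plates; puromycin 10 μM positive, DMSO 0.5% negative; run in parallel with 48 h PbLuc assay at 37 °C, 5% CO2; viability by CellTiter-Glo luminescence, normalized to controls.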

SMILES	cytotoxicity at 10 µM [%]
Cc1ccccc1CN1CCC[C@H]1c1nc(-c2cncnc2N)no1	-0.921
COc1coc(C(=O)Nc2nc(-c3ccncc3)cs2)cc1=O	-7.97
CCc1ccc(S(=O)(=O)N2CC3(COC(C)(C)OC3)C2)s1	5.76
O=C1[C@H]2CN(c3ncc(F)cn3)C[C@H]2CN1CC1CC1	6.19
Cc1nnc([C@@H]2CCO[C@@H]3CCN(C(=O)Cc4ccsc4)C[C@@H]32)o1	9.43
Cc1ccc(C(=O)N2CCN3C[C@H](Oc4cncnc4)C[C@H]3C2)cn1	5.01
Cc1noc(C)c1CN1CC2(CCN(C(=O)c3cccn3C)C2)CC1=O (stereo not given)	6.53
CCc1ccc(C(=O)N2CC(C(=O)NC(C)C)C3(CCOCC3)C2)cc1 (stereo not given)	3.65
COCCNC(=O)C(C)n1nc(-c2ccco2)cc(N)c1=O (stereo not given)	2.62
COc1cccc([C@@]2(O)CC[C@@H]3CN(C(=O)c4ccn(C)n4)C[C@@H]32)c1	2
Cc1noc(-c2cnc(NCC3CCCO3)nc2-c2ccco2)c1C (stereo not given)	7.74
COCC(=O)N1CCCC(c2nc(N(C)C)ncc2-c2ccccc2)C1 (stereo not given)	6.1
Cc1nccn1CC1CCCN(S(=O)(=O)c2cnn(C)c2)C1 (stereo not given)	8.58
CC(=O)N1CCCC(c2ccnc(Nc3cnccn3)n2)C1 (stereo not given)	-12.5
C=Cn1ncc(CN2C[C@@H]3C[C@@H](O)CN3C[C@@H]2Cc2ccccc2)c1C	4.02
Cn1ccc(C(=O)N2CCC(Cc3cccc4ncccc34)CC2)n1	-3.17
CC(=O)NCCNC(=O)Nc1cc(C(C)(C)C)sc1C#N	0.665
CC(O)CCN(C)C(=O)Nc1cc(F)cc(Br)c1 (stereo not given)	4.12
O=C(Nc1cc(C(F)(F)F)c[nH]c1=O)C1CCCNC1 (stereo not given)	5.15
CCN(Cc1nccn1C)C1CCN(c2ccccc2)C1=O (stereo not given)	4.19
Cc1nnc(NC(=O)NCc2ccc(C)n2C)s1	-2.08
COC(=O)c1ccoc1CN(C1CC1)C1CCS(=O)(=O)C1 (stereo not given)	2.22
COCCN1CCC(CNC(=O)Nc2ccc(-c3ccccc3)cc2)C1 (stereo not given)	-15.2
O=C(CCC1CCCCO1)NCc1cnn(-c2ccc(F)cc2F)c1 (stereo not given)	-11.4
O=C(NCCN1CCOCC1)c1ccc(OCc2ccccc2)nc1	-5.97
O=C(OC1CCC1)c1ncccc1C(F)(F)F	10.6
CN(Cc1ccc2c(c1)OCO2)C(=O)c1ccc(=O)n(C)c1	-9.17

SMILES	cytotoxicity at 10 µM [%]
Clc1ccc2oc(C3CCN(Cc4nc(C5CC5)no4)CC3)nc2c1	-5.15
CN(C)C(=O)C1CCCN1CCCNC(=O)c1ccccc1Cl (stereo not given)	-8.27
CNC(=O)Cc1ccccc1NC(=O)C1CCCC1	31.1
Cc1c(C(=O)NC2(C#N)CCSC2)nnn1-c1ccccc1Cl (stereo not given)	-5.34
COCCOc1ncccc1C(=O)Nc1c(C)cnn1CC1CC1	3.36
CCC(C)Oc1cc(C(=O)Nc2nnc(C(C)C)[nH]2)ccn1 (stereo not given)	-11.2
CSc1ccsc1C(=O)NS(=O)(=O)c1ccc(F)cc1	-3.91
Cc1cc(=O)[nH]cc1C(=O)N1CCN(C)c2ccccc2C1	-10.1
Cc1cnn(CC(C)NCc2c(C)nn(Cc3ccccc3)c2C)c1 (stereo not given)	-4.66
COC(=O)C1CCN(C(=O)Nc2cc(-n3cccc3)ccc2F)CC1	5.44
COC1CCC(N(C)c2ccnc(N(C)C)n2)CC1 (stereo not given)	-13.6
CCN(CC(=O)NC(C)C)S(=O)(=O)N1CCC(C)C1 (stereo not given)	-3.26
COCC(NC(=O)c1cc[nH]n1)c1cccc(C(F)(F)F)c1 (stereo not given)	-10.7
CN1CCN(Cc2cnc3n2CCN(C(=O)c2ccncc2)C3)CC1	-73.8
CCOCC1CN(C(=O)Cc2ccccn2)Cc2c1cnn2CC (stereo not given)	-69.3
CNc1ncc(-c2ccnn2C2CCN(C(C)=O)CC2)cn1	0.581
Cc1nn(C)c(C)c1CN(C)c1nc(C2CCCC2)nc2c1cnn2C	27.9
Cn1ccnc1C1CCCN(C(=O)c2ccncc2F)C1 (stereo not given)	3.18
COc1ccc(NC(=O)c2cccc(CN3CCCC3C)c2)cc1OC (stereo not given)	0.636
Nc1ncccc1CN1C[C@H]2OC(=O)N(Cc3ccccn3)[C@H]2C1	13.9
CC(C)n1ccnc1C1CCN(Cc2ccc(C(F)(F)F)c(F)c2)CC1	-7.43
CCC[C@@H]1CN(S(=O)(=O)c2ccc(OC)c(OC)c2)C[C@H]1NC(C)=O	3.06
CN(CCCN1CCCC1)[C@@H]1c2ccccc2C2(CCNCC2)[C@H]1O	-3.99
Cc1nccn1CCC(=O)N1CCC2(CCC(=O)N(CC3CC3)C2)CC1	-8.46
CSc1nc(O)c(Cc2ccccc2)c(=O)n1-c1ccccc1	-6.24
COc1cc(Cl)cc(C(=O)N2CCC3(CCCNC3)C2)c1 (stereo not given)	-7
COc1cccc(S(=O)(=O)N2CCN(C)[C@@H]3CS(=O)(=O)C[C@@H]32)c1	-9.6

SMILES	cytotoxicity at 10 µM [%]
Cc1cc(C(F)(F)F)nc(CCNC(C)Cn2ccnc2)n1 (stereo not given)	4.21
Cc1ccnc(CC(C)N(C)Cc2ccc3c(c2)CCO3)c1 (stereo not given)	1.63
Cc1nc(NCc2ccc(C)o2)cc(C2CCNCC2)n1	4.52
CN1CC2(CCCN(Cc3cccc(Oc4ccccc4)c3)C2)OC1=O (stereo not given)	5.09
Cc1ccc(C(=O)N2C[C@@H](C(=O)O)[C@H](c3ccncc3)C2)cc1F	-11.2
N#CCCn1nc(C(F)(F)F)c2c1CCCC2	-11.9
CC(C)Sc1ncccc1C(=O)NCc1ccoc1	-0.945
CCN(c1cc(C)cc(C)c1)S(=O)(=O)c1cc(C(=O)O)cs1	-1.92
COc1ccc(F)cc1C(=O)N1CCCC(n2nc(C)nc2C)C1 (stereo not given)	3.05
O=C(Cc1cn2ccsc2n1)N1CCCC(n2cncn2)C1 (stereo not given)	-5.97
N#Cc1ccc(C(=O)NCCCNc2ccc(C(F)(F)F)cn2)cc1	-4.53
Cc1ccc(CC(=O)N2CCN(CC(O)c3ccccc3)CC2)cn1 (stereo not given)	-10.9
COCCN1CCCN(C(=O)NC(C)Cn2cccn2)CC1 (stereo not given)	-9.39
Cc1[nH]ncc1C(=O)N1CCCC(n2cncn2)C1 (stereo not given)	7.75
Cc1cc(C)n(CCCn2cncc2-c2ccc3c(c2)CC(C)N3C)n1 (stereo not given)	0.94
Cc1csc(C(Cc2ccsc2)NC(=O)CN(C)Cc2cccnc2)n1 (stereo not given)	0.471
Cc1cnnn1Cc1nnn2c1CN(Cc1ccccn1)CCC2	9.73
COCc1cnc2n1CCN(C1CCC1)C2C (stereo not given)	4.77
CCOC(=O)C1(Cc2ccccc2-c2ccccc2OC)CCNCC1	-1.47
CN1C(=O)CC(c2cnn(C)c2)C12CCN(C(=O)c1ccncc1)CC2 (stereo not given)	-84.4
Cc1ccccc1CN1C[C@@H](C(=O)N2CCCCO2)C[C@H]2OCC[C@H]21	-68.5
Cc1ccc(N2C[C@H](C(=O)NCC3CC3)[C@@H]3CCO[C@@H]3C2)nn1	-67.6
Fc1ccc(CN2CCC3(CC2)CCN(Cc2nccs2)CC3)cc1	4.92
COCCN1CCc2cc(C(=O)O)c(-c3ccoc3)nc2CC1	-75.6
Cc1nc[nH]c1CN1C[C@@H]2OCCN(c3ncccn3)[C@@H]2C1	-70.4
CC(=O)NCC(=O)N1CCn2cc(CN(C)Cc3ccco3)nc2C1	4.81
